In ChEMBL document CHEMBL1275519, “In vivo pharmacodynamics of ceftobiprole against multiple bacterial pathogens in murine thigh and lung infection models” (Antimicrob Agents Chemother, 2008):
Converted amounts (≈) assume the structure as drawn.

Columns and labels:
[1] = AUC in CD1 neutropenic mouse with bacterial infection in thigh at 40 mg/kg, sc; type: ADME, organism-based; design: dose 40 mg/kg, route subcutaneous; details: plasma
Procedure, shortened: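 Neutropenic thigh-infected mice (cyclophosphamide i.p. 150 mg/kg day −4, 100 mg/kg day −1) given single s.c. ceftobiprole medocaril doses; two groups of three mice per dose bled retro-orbitally at 0.5–6 h, each animal 3–4 times. Total serum drug measured by agar diffusion bioassay with E. coli NIH-J (linear 0.25–256 μg/ml). Cmax, t1/2 and AUC from one-compartment model.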

Streptococcus pneumoniae [2] = assay: Antimicrobial activity against Streptococcus pneumoniae CDC 673 by broth dilution method; type: functional
Procedure, shortened: (§1)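 Ceftobiprole MIC by broth microdilution per Clinical and Laboratory Standards Institute (formerly NCCLS) methods, using ceftobiprole standard powder.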

[3] = T>MIC in Enterobacter cloacae 2249 infected CD1 neutropenic mouse at static dose of 22.2 mg/kg, sc administered every 3 hrs; type: functional; details: route subcutaneous
Procedure, shortened: (§2)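 Neutropenic mice (cyclophosphamide i.p. 150 and 100 mg/kg, 4 and 1 days pre-infection) given 0.1 ml thigh inoculum (1:10 dilution of 10^8 CFU/ml), then treated from 2 h post-infection for 24 h with s.c. ceftobiprole medocaril (0.010–160 mg/kg) at varied intervals. Thigh CFU plated from homogenates. Static dose came from a sigmoid Hill model, and T>MIC was estimated from mouse PK and MIC.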

[4] = T>MIC in methicillin-resistant Staphylococcus aureus 12248 infected CD1 neutropenic mouse at static dose of 29.2 mg/kg, sc administered every 6 hrs; type: functional; details: route subcutaneous
Staphylococcus aureus [5] = assay: Antimicrobial activity against Staphylococcus aureus ATCC 33591 by broth dilution method; type: functional; procedure, shortened: as §1
Escherichia coli = assay: Antimicrobial activity against Escherichia coli ATCC 25922 by broth dilution method; type: functional
Procedure, shortened: (§3)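 Ceftobiprole MIC determined by CLSI (NCCLS) broth microdilution.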

[6] = T>MIC in Enterobacter cloacae 4567 infected CD1 neutropenic mouse at 2-log kill dose of 4.67 mg/kg, sc administered every 3 hrs; type: functional; details: route subcutaneous
[7] = T>MIC in Staphylococcus aureus […] infected CD1 neutropenic mouse at 2-log kill dose of 10.3 mg/kg, sc administered every 6 hrs; type: functional; details: route subcutaneous
[8] = T>MIC in Streptococcus pneumoniae CDC 673 infected CD1 neutropenic mouse at 2-log kill dose of 29 mg/kg, sc administered every 6 hrs; type: functional; details: route subcutaneous
[9] = T>MIC in Staphylococcus aureus ATCC 29213 infected CD1 neutropenic mouse at static dose of 3.78 mg/kg, sc administered every 6 hrs; type: functional; details: route subcutaneous; procedure, shortened: as §2
[10] = T>MIC in Staphylococcus aureus ATCC 29213 infected CD1 neutropenic mouse at 2-log kill dose of 15.4 mg/kg, sc administered every 6 hrs; type: functional; details: route subcutaneous
[11] = T>MIC in Staphylococcus aureus ATCC 33591 infected CD1 neutropenic mouse at static dose of 7.91 mg/kg, sc administered every 6 hrs; type: functional; details: route subcutaneous; procedure, shortened: as §2
[12] = T>MIC in Streptococcus pneumoniae CDC 673 infected CD1 neutropenic mouse at static dose of 6.68 mg/kg, sc administered every 6 hrs; type: functional; details: route subcutaneous; procedure, shortened: as §2
[13] = T>MIC in Streptococcus pneumoniae ATCC 10813 infected CD1 neutropenic mouse at 2-log kill dose of 0.552 mg/kg, sc administered every 6 hrs; type: functional; details: route subcutaneous
[14] = T>MIC in Streptococcus pneumoniae CDC-145 infected CD1 neutropenic mouse at 2-log kill dose of 3.27 mg/kg, sc administered every 6 hrs; type: functional; details: route subcutaneous
[15] = T>MIC in Streptococcus pneumoniae CDC 1293 infected CD1 neutropenic mouse at 2-log kill dose of 3.55 mg/kg, sc administered every 6 hrs; type: functional; details: route subcutaneous
[16] = T>MIC in Streptococcus pneumoniae MNO-418 infected CD1 neutropenic mouse at static dose of 0.238 mg/kg, sc administered every 6 hrs; type: functional; details: route subcutaneous; procedure, shortened: as §2
Staphylococcus aureus [17] = assay: Antimicrobial activity against methicillin-resistant Staphylococcus aureus 22115 by broth dilution method; type: functional; procedure, shortened: as §1
[18] = T>MIC in methicillin-resistant Staphylococcus aureus 11888 infected CD1 neutropenic mouse at static dose of 22.6 mg/kg, sc administered every 6 hrs; type: functional; details: route subcutaneous
[19] = T>MIC in Staphylococcus aureus ATCC Smith infected CD1 neutropenic mouse at 2-log kill dose of 9.60 mg/kg, sc administered every 6 hrs; type: functional; details: dose 9.6 mg/kg; route subcutaneous
Klebsiella pneumoniae = assay: Antimicrobial activity against Klebsiella pneumoniae ATCC 43816 by broth dilution method; type: functional; procedure, shortened: as §3
Enterobacter cloacae [20] = assay: Antimicrobial activity against Enterobacter cloacae 4567 by broth dilution method; type: functional; procedure, shortened: as §3
[21] = T>MIC in Klebsiella pneumoniae infected CD1 neutropenic mouse at static dose of 6.61 mg/kg, sc administered every 6 hrs; type: functional; details: route subcutaneous; procedure, shortened: as §2
[22] = T>MIC in Pseudomonas aeruginosa ATCC 27853 infected CD1 neutropenic mouse at static dose of 25.2 mg/kg, sc administered every 3 hrs; type: functional; details: route subcutaneous; procedure, shortened: as §2
[23] = T>MIC in Streptococcus pneumoniae CDC 1329 infected CD1 neutropenic mouse at 2-log kill dose of 5.51 mg/kg, sc administered every 6 hrs; type: functional; details: route subcutaneous
[24] = T>MIC in Enterobacter cloacae 2249 infected CD1 neutropenic mouse at 2-log kill dose of 155 mg/kg, sc administered every 3 hrs; type: functional; details: route subcutaneous
Streptococcus pneumoniae [25] = assay: Antimicrobial activity against Streptococcus pneumoniae MNO-418 by broth dilution method; type: functional; procedure, shortened: as §1
[26] = T>MIC in Streptococcus pneumoniae ATCC 10813 infected CD1 neutropenic mouse at static dose of 0.180 mg/kg, sc administered every 6 hrs; type: functional; details: dose 0.18 mg/kg; route subcutaneous; procedure, shortened: as §2
Pseudomonas aeruginosa = assay: Antimicrobial activity against Pseudomonas aeruginosa ATCC 27853 by broth dilution method; type: functional; procedure, shortened: as §1
Enterobacter cloacae [27] = assay: Antimicrobial activity against Enterobacter cloacae 2249 by broth dilution method; type: functional; procedure, shortened: as §3
[28] = Cmax in CD1 neutropenic mouse with bacterial infection in thigh at 10 mg/kg, sc; details: in vivo
[29] = T>MIC in Pseudomonas aeruginosa ATCC 27853 infected CD1 neutropenic mouse at 2-log kill dose of 110 mg/kg, sc administered every 3 hrs; type: functional; details: route subcutaneous
Staphylococcus aureus [30] = assay: Antimicrobial activity against methicillin-resistant Staphylococcus aureus 11888 by broth dilution method; type: functional; procedure, shortened: as §1

In the case of `Nc1nc(/C(=N/O)C(=O)N[C@@H]2C(=O)N3C(C(=O)O)=C(/C=C4\CCN([C@@H]5CCNC5)C4=O)CS[C@H]23)ns1` [CEFTOBIPROLE], the AUC [1] is reported as 27800 ng·h/mL, the MIC (Streptococcus pneumoniae [2]) is reported as 1 µg/mL (≈ 1.87 µM) and the “fT>MIC” value [3] is reported as 44.6%. The “fT>MIC” value [4] was 24.5%, the MIC (Staphylococcus aureus [5]) was 1 µg/mL (≈ 1.87 µM) and the MIC (Escherichia coli) was 0.06 µg/mL (≈ 0.112 µM). The “fT>MIC” value [6] was 40.9%, the “fT>MIC” value [7] was 26.5% and the “fT>MIC” value [8] was 29.7%. For the same molecule, the “fT>MIC” value [9] was 18.9%, the “fT>MIC” value [10] was 29.9% and the “fT>MIC” value [11] was 19.1%. For the same molecule, the “fT>MIC” value [12] was 18.5%, the “fT>MIC” value [13] was 24.8% and the “fT>MIC” value [14] was 23%. The “fT>MIC” value [15] was 18.4%, the “fT>MIC” value [16] was 21.3% and the MIC (Staphylococcus aureus [17]) was 1 µg/mL (≈ 1.87 µM). For the same molecule, the “fT>MIC” value [18] was 22.5%, the “fT>MIC” value [19] was 25.9% and the MIC (Klebsiella pneumoniae) was 0.06 µg/mL (≈ 0.112 µM). For the same molecule, the MIC (Enterobacter cloacae [20]) was 0.5 µg/mL (≈ 0.935 µM), the “fT>MIC” value [21] was 41.2% and the “fT>MIC” value [22] was 46.7%. The “fT>MIC” value [23] was 27%, the “fT>MIC” value [24] was 100% and the MIC (Streptococcus pneumoniae [25]) was 0.015 µg/mL (≈ 0.0281 µM). The “fT>MIC” value [26] was 19.4%, the MIC (Pseudomonas aeruginosa) was 2 µg/mL (≈ 3.74 µM) and the MIC (Enterobacter cloacae [27]) was 2 µg/mL (≈ 3.74 µM). The Cmax [28] was 10800 ng/mL, the “fT>MIC” value [29] was 98.8% and the MIC (Staphylococcus aureus [30]) was 2 µg/mL (≈ 3.74 µM).
